For 1 compound, MIC results are on record in ChEMBL document CHEMBL1131215, “Anhydrolide macrolides. 1. Synthesis and antibacterial activity of 2,3-anhydro-6-O-methyl 11,12-carbamate erythromycin A analogues” (1998).

Type in all cases: functional
Assay [1] deals with Streptococcus pneumoniae. Description: In vitro antibacterial activity against ATCC 6303 strain of Streptococcus pneumoniae. Conditions: Streptococcus pneumoniae, ATCC 6303. Put shortly:
(§1)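 MIC determined by standard agar dilution; values in μg/mL.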

A short description of assay [2]: In vitro antibacterial activity against A-5278 strain of Staphylococcus aureus. Conditions: Staphylococcus aureus. In outline: as §1
A further assay deals with Haemophilus influenzae. Description: In vitro antibacterial activity against DILL strain of Haemophilus influenzae. In outline:
as §1

Assay [3] has as its system Staphylococcus aureus. The experiment in a line: In vitro antibacterial activity against A5177 strain of Staphylococcus aureus. Conditions: Staphylococcus aureus. In outline:
as §1

For assay [4], the system named is Streptococcus pyogenes. The experiment in a line: In vitro antibacterial activity against 930 strain of Streptococcus pyogenes. Conditions: Streptococcus pyogenes. Put shortly: as §1
Assay [5] has as its system Staphylococcus aureus. The experiment in a line: In vitro antibacterial activity against 6538P strain of Staphylococcus aureus. Conditions: Staphylococcus aureus. Put shortly: as §1
The test system of assay [6] is Streptococcus pyogenes. Description: In vitro antibacterial activity against PIU 2548 strain of Streptococcus pyogenes. Conditions: Streptococcus pyogenes. Put shortly:
as §1

In assay [7] the test system is Streptococcus pneumoniae. Description: In vitro antibacterial activity against Streptococcus pneumoniae 5979. In outline:
as §1

The subject of assay [8] is Streptococcus pneumoniae. Description: In vitro antibacterial activity against 5649 strain of Streptococcus pneumoniae. Conditions: Streptococcus pneumoniae. In outline:
as §1

The structures appear in SMILES notation. In brackets after ≈: the same amount, converted by molar mass.

As to `CC[C@H]1OC(=O)/C(C)=C/[C@H](C)[C@@H](O[C@@H]2O[C@H](C)C[C@H](N(C)C)[C@H]2O)[C@@](C)(OC)C[C@@H](C)C(=O)[C@H](C)[C@H]2N(CCc3ccccc3)C(=O)O[C@]12C`, the MIC came to 0.03 µg/mL (≈ 0.0428 µM) against Streptococcus pneumoniae [1]; 50 µg/mL (≈ 71.3 µM) in assay [2]; 32 µg/mL (≈ 45.7 µM) with Haemophilus influenzae; 0.1 µg/mL (≈ 0.143 µM) with Staphylococcus aureus [3]; 25 µg/mL (≈ 35.7 µM) in the assay with Streptococcus pyogenes [4]; 0.39 µg/mL (≈ 0.556 µM) against Staphylococcus aureus [5]. Further, the MIC came to 0.01 µg/mL (≈ 0.0143 µM) with Streptococcus pyogenes [6], 64 µg/mL (≈ 91.3 µM) in the assay with Streptococcus pneumoniae [7] and 1 µg/mL (≈ 1.43 µM) in the assay on Streptococcus pneumoniae [8].
